Assay outcomes: PubChem, several laboratories
m5-HT2A agonist = mouse Htr2a agonists via beta-arrestin recruitment, primary screen, cell-based, luminescence. CHO-K1 mHTR2A beta-arrestin complementation; percent of 30 µM serotonin response. activation, % at 7.6 µM. 0.66% of 360,000 active;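 active means activation above a run cutoff, the mean activation of all tested compounds plus 3 SD, cut at about 14% in these data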;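 further: 0% = plate median of compound wells and 100% = 30 µM serotonin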
Target sequence (P35363 whole entry, looked up): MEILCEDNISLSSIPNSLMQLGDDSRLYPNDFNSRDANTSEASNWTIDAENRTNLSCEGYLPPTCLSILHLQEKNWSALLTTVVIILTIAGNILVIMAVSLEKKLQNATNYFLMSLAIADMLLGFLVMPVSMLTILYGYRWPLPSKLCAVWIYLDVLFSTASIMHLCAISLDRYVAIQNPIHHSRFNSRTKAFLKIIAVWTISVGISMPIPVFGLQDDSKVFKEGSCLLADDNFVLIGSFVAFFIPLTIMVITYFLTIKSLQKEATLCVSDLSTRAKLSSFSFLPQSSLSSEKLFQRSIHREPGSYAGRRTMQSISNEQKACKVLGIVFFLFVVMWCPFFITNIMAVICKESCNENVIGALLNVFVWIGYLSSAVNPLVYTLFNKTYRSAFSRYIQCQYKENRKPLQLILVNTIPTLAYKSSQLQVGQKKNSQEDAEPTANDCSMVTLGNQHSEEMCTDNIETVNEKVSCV
AI-2 QS modul = Vibrio harveyi AI-2 quorum sensing modulators, primary screen, JMH597 strain, luminescence/OD600 ratio; Vibrio harveyi JMH597 AI-2 luminescence/OD600 ratio, 9 h; active compounds read low; strain lacks LuxN and CqsS sensors; 0 = neutral-control median; activity change, % at 7.5 µM; 0.4% of 300,000 active; AID 2094, 2009; in the data active means activity change below about -75%, passing the limit was not always enough;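 further: luminescence divided by OD600 gain over 9 h not by final OD600 alone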
MsrA inhibitor = bovine MsrA enzyme inhibitors, primary screen, biochemical, absorbance, HTS. Methionine sulfoxide reductase A (Bos taurus). purified bovine MsrA, absorbance read-out. inhibition, % at 15.5 µM. 0.75% of 360,000 active; in the data active means inhibition above about 4.5%;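 further: 0% = vehicle wells with enzyme and 100% = reference inhibitor wells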
AHR activator = AHR activators, primary screen, cell-based, luminescence, luciferase reporter, human; Aryl hydrocarbon receptor (Homo sapiens), P35869; AHR-responsive luciferase reporter cells; 2.5% of 320,000 active; AID 2796, 2010; activation, % at 5 µM; in the data active means activation above about 47%;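 further: 0% = vehicle wells and 100% = reference agonist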
Tb MetRS inh = T. brucei MetRS inhibitors, primary screen, biochemical, luminescence. methionyl-tRNA synthetase (Trypanosoma brucei brucei). purified T. brucei MetRS, ATP depletion, Kinase-Glo luminescence. inhibition, % at 11.9 µM. 0.4% of 360,000 active. AID 624268, 2012;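 active means inhibition above a per-plate cutoff of the control wells' mean inhibition plus 3 SD, cut at about 5.5% in these data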;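 further: 0% = DMSO wells median and 100% = median of wells with control inhibitor compound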
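Assay system: T. brucei methionyl-tRNA synthetase, purified | Medium: HEPES buffer with MgCl2, KCl, DTT, spermine, BSA, pyrophosphatase | Compound: 11.9 µM single point | Incubation: 15 min enzyme-compound preincubation, 2 h reaction, 10 min detection, 25 °C | Measured by: Kinase-Glo luciferase luminescence reporting remaining unconsumed ATP | Measure: % inhibition normalized to control-well medians | Replication: Singlicate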
MsrA act = bovine MsrA enzyme activators, primary screen, biochemical, absorbance, HTS | Methionine sulfoxide reductase A (Bos taurus) | purified bovine MsrA, absorbance read-out | 0.3% of 360,000 active | activation, % at 10.6 µM; in the data active means activation above about 7.5%;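 further: 0% = vehicle and 100% = reference activator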
* hit, by the source's call; . = no result given. The list is not random: actives were taken first. Their share in the collection is about 4.4%.

SMILES | m5-HT2A agonist | AI-2 QS modul | MsrA inhibitor | AHR activator | Tb MetRS inh | MsrA act
Cc1cc2c(cc1C)C(c1ccccc1OC(C)C)CC(=O)N2 (centres undefined) | 4.9 | 2.8 | -0.1 | 51.5* | -0.7 | -4.1
COc1ccc(NC(=O)c2ccc(CN3CCN(c4ccccc4)CC3)cc2)cc1OC | 5.5 | . | . | 6.7 | -0.9 | 0.9
CCCCNS(=O)(=O)c1ccc(NC(=O)Cc2ccc(OC)cc2)cc1 | -3.9 | -96.2* | 1.9 | 3.3 | -0.4 | -0.4
S=C(NNC(=S)Nc1ccc(Cl)cc1)NNc1ccccc1 | 5.1 | . | -0.1 | . | 0.0 | 1.6
Cc1ccc(N(CC(=O)NC2CCCC2)C(=O)CNC(=O)c2cccs2)cc1C | 4.6 | -6.7 | 2.7 | -1.0 | -1.1 | -9.9
COc1ccc(-c2cc(=O)oc3cc(O)ccc23)cc1 | -3.7 | 12.7 | 1.5 | 12.7 | -1.4 | -8.1
N#CCSc1nc2ccccc2c(=O)n1CCC(=O)NCCc1ccccc1 | -3.7 | 32.3 | -0.2 | -1.2 | -0.8 | -11.4
Cc1cccc(NC(=O)COc2ccc(Br)cc2)n1 | 2.8 | -7.4 | -1.5 | 77.6* | -0.4 | -12.5
COc1ccccc1C(=O)NCCC(=O)NCC(C)(C)N1CCOCC1 | 17.4* | 7.4 | 0.1 | -0.6 | -0.5 | -3.2
COc1ccc(/C(O)=C2/C(=O)C(=O)N(CCCN(C)C)C2c2cccc(Cl)c2)cc1OC (centres undefined) | 0.7 | -2.0 | 9.6* | 1.7 | 0.7 | -0.9
CC1CCC(NC(=O)C(=O)Nc2ccc3c(c2)OCO3)CC1 (centres undefined) | -0.9 | 6.4 | 1.9 | 49.4* | -0.4 | -1.5
COc1ccccc1NC(=S)N(Cc1ccco1)Cc1cc2cc(C)cc(C)c2[nH]c1=O | 4.9 | 7.1 | 0.6 | 71.7* | -0.4 | -9.7
O=C(Nc1ccccc1)c1cccc2c(Br)cccc12 | -0.7 | 30.2 | -1.1 | 57.2* | -0.5 | -2.4
CC(C)COc1cccc(C(=O)Nc2ccc(S(=O)(=O)N3CCOCC3)cc2)c1 | -4.0 | 7.6 | -0.8 | 0.8 | -1.2 | -10.7
COc1cccc(NC(=O)c2nnn(Cc3ccc(Br)cc3F)c2N)c1 | -1.6 | 17.5 | 0.1 | 54.2* | -0.4 | -1.9
CCCCC(=O)Nc1nc2c(OC)ccc(OC)c2s1 | -6.0 | 35.6 | 0.3 | 64.3* | -0.8 | -0.3
Cc1sc2nc(-c3ccccc3)[nH]c(=O)c2c1-c1ccccc1 | . | 7.0 | . | 48.0* | . | .
C[C@H](NC(=O)c1ccccc1)C(=O)N1CCN(Cc2ccc3c(c2)OCO3)CC1 | -4.6 | . | 2.4 | 0.9 | -0.2 | -3.9
Cc1cccc(Nc2nc(-c3ccc(O)c(O)c3)cs2)n1 | -5.7 | 12.6 | -0.2 | 2.1 | -0.5 | -1.1
Cn1ncc(Br)c1C(=O)Nc1ccc(Br)cn1 | 1.8 | 8.5 | -0.1 | 174.8* | -0.6 | -4.5
COc1cccc(N(CC(=O)Nc2ccc3c(c2)OCO3)S(=O)(=O)c2ccccc2)c1 | -5.6 | 23.0 | 0.6 | 76.0* | 0.3 | 0.1
CCOc1ccc2[nH]c(C)c(CN3CCOCC3)c(=O)c2c1 | 8.6 | 24.8 | 1.3 | 1.4 | -0.4 | -1.9
O=[N+]([O-])c1ccc2[nH]c(=S)sc2c1 | -2.8 | . | 1.4 | . | -0.2 | 9.6*
CC(C)[C@H](NC(=O)C1CC1)C(=O)N1CCC[C@H]1C(=O)NCCc1ccccc1Cl | . | . | -0.1 | . | . | .
CCc1cc(C(=O)Nc2ncccc2O)sc1C | 0.6 | 26.1 | 2.6 | 77.6* | 0.1 | -1.9
SMILES | m5-HT2A agonist | AI-2 QS modul | MsrA inhibitor | AHR activator | Tb MetRS inh | MsrA act
COc1ccc(C2CC(=O)C(c3ccc(Cl)cc3)=CN2Cc2ccccc2)cc1 (centres undefined) | . | . | -0.5 | . | . | .
CC(NC(=O)Cn1cccc1)c1ccccc1 (centres undefined) | 4.6 | 27.7 | 0.8 | -3.3 | 0.7 | -0.9
N#Cc1ccc2nc(-c3ccc(CN4CCC(n5cc(-c6ccccc6)[nH]c5=O)CC4)cc3)c(-c3ccccc3)nc2c1 | . | . | 2.5 | . | . | .
O[C@@H](Cc1ccccc1)[C@@H](/C=C/c1ccccc1)N(Cc1ccccc1)Cc1ccccc1 | . | . | 0.2 | . | . | .
O=C(COC(=O)CNC(=O)c1ccc(Cl)cc1Cl)NC1CCCCCCC1 | -3.7 | 22.0 | -0.2 | 4.1 | -0.3 | 0.4
CNC(=S)N/N=C/c1c2ccccc2c(Cl)c2ccccc12 | -2.5 | 5.3 | -0.6 | 48.0* | -0.1 | -2.8
O=C(CC1SC(N2CCOCC2)=NC1=O)Nc1ccccc1Cl (centres undefined) | -1.4 | . | 1.4 | 4.8 | -0.3 | -5.6
Cc1ccc2cc(CCNC(=O)C(=O)c3c[nH]c4ccccc34)c(=O)[nH]c2c1 | 0.9 | 25.6 | -0.4 | 14.7 | -0.5 | 2.3
Cn1c(-c2ccc(C#N)cc2)c(C#Cc2ccccc2)c2ccccc21 | -3.1 | . | 3.6 | . | 0.2 | -3.7
C[C@@H]1CN(C(=O)OC(C)(C)C)CCN1c1ccc(N2CC[C@@H](O)C2)c(C#N)c1 | . | . | -0.1 | . | . | .
O=c1[nH]c(=S)ccn1C1OC(CO)C(O)C1O (centres undefined) | -1.7 | -90.7* | 4.3 | 0.7 | -0.1 | -0.6
COC(=O)N1C[C@H](Oc2cccc3ccccc23)[C@H]2C[C@@H]1c1ccccc1O2 | . | . | -0.7 | . | . | .
